High-throughput results from PubChem.
Shown are actives, neighbours in structure and some others; about 3.5% of the full set was active somewhere.
MrgX1 ag: agonists of human MrgX1 receptor, primary screen, HEK293 cells, Fluo-4 calcium flux; Mas-related G-protein coupled receptor member X1 (Homo sapiens), Q96LB2; Fluo-4 calcium fluorescence, agonist mode; hits give high values; B-score at 10 µM; 310,000 tested, 0.44% active; AID 588627, 2011;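 active means calcium response B-score plate-corrected fluorescence ratio at least 3 library SD, with starting fluorescence B-score inside 5 SD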
Target sequence (Q96LB2 whole entry, looked up): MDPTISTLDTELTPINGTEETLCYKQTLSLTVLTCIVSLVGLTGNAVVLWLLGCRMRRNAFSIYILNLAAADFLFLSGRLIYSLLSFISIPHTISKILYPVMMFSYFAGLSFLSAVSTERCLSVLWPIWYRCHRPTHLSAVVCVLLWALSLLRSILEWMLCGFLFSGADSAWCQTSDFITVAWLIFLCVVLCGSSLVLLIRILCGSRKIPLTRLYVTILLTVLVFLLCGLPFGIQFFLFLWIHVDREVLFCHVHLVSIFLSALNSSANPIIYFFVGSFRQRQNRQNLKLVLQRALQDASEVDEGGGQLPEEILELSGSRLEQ
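Material: HEK293 cells stably expressing human MrgX1 receptor | Quantity: 15,000 cells per well | Times: Cells plated overnight, dye loaded 0.5 h 37 °C, 0.5 h room temperature | Measured by: Kinetic Fluo-4 NW fluorescence of intracellular calcium | Control set: Positive and negative controls per plate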
MrgX1 allo act: positive allosteric modulators of MrgX1, primary screen, HEK293 cells, Fluo-4 calcium flux | Mas-related G-protein coupled receptor member X1 (Homo sapiens), Q96LB2 | AID 588675, 2011 | 310,000 tested, 0.63% active | FDSS; hits give high values | B-score at 10 µM;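 active means plate-corrected calcium response at least 3 library SD above typical, normal starting fluorescence, not activating the receptor alone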;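 further: compound read alongside a low EC10 to EC30 dose of BAM8-22 agonist; peak minus trough fluorescence over baseline measured at the second addition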
RGS4 inh: RGS4 inhibitors, primary screen, cell-based, HEK293 M3R inducible RGS4, calcium flux; Regulator of G-protein signaling 4 (Homo sapiens), P49798; Fluo-4 calcium flux; hits give high values; triggered by carbachol at its EC20; B-score at 10 µM; 310,000 tested, 0.45% active; AID 463165, 2010;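 active means B-score, a plate-corrected calcium signal, over three deviations above library mean, with baseline fluorescence within five deviations of library mean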;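 further: RGS4 expression induced by doxycycline in cells with stable M3 receptor; B-score is computed from the integrated fluorescence ratio over baseline after carbachol; higher B-score means a larger calcium signal and so more RGS4 inhibition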
Target sequence (P49798 whole entry, looked up): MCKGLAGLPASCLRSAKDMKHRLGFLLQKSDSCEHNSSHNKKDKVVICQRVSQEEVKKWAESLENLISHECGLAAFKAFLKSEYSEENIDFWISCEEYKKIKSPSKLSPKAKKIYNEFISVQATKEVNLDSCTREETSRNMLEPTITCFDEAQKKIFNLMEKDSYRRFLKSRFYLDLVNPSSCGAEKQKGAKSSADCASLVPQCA
RGS4 pot: RGS4 potentiators or activators, primary screen, cell-based, HEK293 M3R inducible RGS4, calcium flux; carbachol calcium flux Fluo4; hits give low values; B-score at 10 µM; 310,000 tested, 0.92% active; AID 463111, 2010;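 active means B-score of the integrated calcium signal more than 4 SD below the library mean, with starting fluorescence not abnormally high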;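 further: negative B-score means reduced calcium response which marks RGS4 activation or potentiation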
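test system = M3R-expressing HEK293 line, RGS4 induced by doxycycline | probe or stimulus = carbachol at ECmax as muscarinic agonist stimulus | timing = dye loading 30 min 37 °C, buffer rest 30 min RT | signal = calcium dye Fluo4 fluorescence | evaluation = B score from integrated fluorescence ratio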
MrgX1 antagonist: antagonists of human MrgX1 receptor, primary screen, HEK293 cells, Fluo-4 calcium flux. BAM8-22 antagonism; hits give low values. AID 588676, 2011. B-score at 10 µM. 310,000 tested, 1.3% active;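 active means calcium-response B-score plate-corrected more than 3 library SD below zero, starting fluorescence within 5 deviations, no agonist response on first addition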;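 further: peak minus trough fluorescence over baseline after final BAM8-22 challenge near maximal dose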
RGS4 activ val: reduced carbachol calcium response, RGS4-induced M3R cells, confirmation, RGS4 activator project, cell-based, HEK293 M3R/RGS4 inducible, calcium flux, duplicate. shares compounds with RGS4 pot. carbachol calcium flux Fluo4. inhibition, % at 10 µM. 1,100 tested, 89% active. AID 602282, 2012;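 active means inhibition above 3 SD of the buffer control wells, cut at about 41% in these data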;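 further: signal is the integrated peak-minus-minimum Fluo4 fluorescence over baseline ratio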
RGS4 act ctr: counter-screen for RGS4 activators: effect in non-induced cells | 1,100 tested, 82% active | shares compounds with RGS4 pot | inhibition, % at 10 µM | HEK293 M3R non-induced RGS4, Fluo4 calcium flux; after carbachol challenge at its EC90 | AID 602283;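 active means inhibition exceeding 3 SD of buffer-only control wells, cut at about 26% in these data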;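 further: percent drop in integrated peak-minus-baseline over baseline Fluo4 ratio after carbachol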
MrgX1 ag confirm: MrgX1 receptor agonists, duplicate retest, confirmation, HEK293 cells, Fluo-4 calcium flux. activation, % at 10 µM. shares compounds with MrgX1 ag. Fluo-4 calcium fluorescence, FDSS. AID 602412, 2012. 600 tested, 78% active;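 active means calcium signal rise, corrected for plate position, at least 3 library SD high, with starting brightness within 5 such deviations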
MrgX1 allo conf: MrgX1 positive allosteric modulators, duplicate retest, confirmation, HEK293 cells, Fluo-4 calcium flux; shares compounds with MrgX1 allo act; Fluo-4 calcium fluorescence, FDSS; activation (ratio percentage), % at 10 µM; 1,200 tested, 13% active;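 active means ratio at least 3 SD above the weak peptide control, stable starting fluorescence, no direct agonism earlier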;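 further: compound followed by low BAM8-22 agonist challenge near EC20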
MrgX1 antag conf: MrgX1 receptor antagonists, duplicate retest, confirmation, HEK293 cells, Fluo-4 calcium flux | shares compounds with MrgX1 antagonist | BAM8-22 calcium flux; hits give low values | remaining BAM8-22 calcium response % of control (hits give low values), % at 10 µM | 2,300 tested, 19% active;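 active means remaining agonist calcium response no higher than 100% minus 3 SD of agonist-only control wells, with starting fluorescence near control levels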;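 further: agonist BAM8-22 given at a near maximal EC90 to ECmax level; peak minus minimum fluorescence divided by baseline after agonist addition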
HEK293 Ca flux: nonspecific calcium signal in parental HEK293, confirmation, counter-screen for MrgX1 antagonist project, parental HEK293 cells, Fluo-4 calcium flux. shares compounds with MrgX1 antagonist. 4,000 tested, 2% active. fluorescence ratio F(max-min)/F0 at 10 µM. Fluo-4 calcium fluorescence, FDSS;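 active means duplicate-averaged calcium fluorescence ratio at least three times the standard deviation of buffer wells, a nonspecific response in parental cells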
HEK293 Ca counter: calcium response in parental HEK293 cells, primary screen, counter-screen for MrgX1 allosteric activator project, cell-based, Fluo-4 calcium flux, duplicate; shares compounds with MrgX1 antagonist; Fluo-4 fluorescence ratio; hits give high values; fluorescence ratio F(max-min)/F0 at 10 µM; 4,000 tested, 0.4% active;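 active means calcium fluorescence ratio, averaged over duplicates, at least 3 SD of the buffer-well ratio, meaning a nonspecific response in receptor-free cells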;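 further: untransfected parental HEK293 lacking MrgX1 used as counterscreen for MrgX1 allosteric activators; fluorescence change taken during the second addition on a kinetic imager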
HEK293 Ca cntr2: calcium response in parental HEK293 cells, primary screen, counter-screen for MrgX1 agonist project, cell-based, Fluo-4 calcium flux, duplicate, agonist mode | shares compounds with MrgX1 antagonist | Fluo-4 calcium fluorescence (FDSS); hits give high values | fluorescence ratio F(max-min)/F0 at 10 µM | 4,000 tested, 8.7% active;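 active means calcium fluorescence ratio at least three times the spread of buffer wells, meaning a non-specific response in parental cells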
* = called active by the depositor; i = inactive; x = not tested or not shown.

SMILES	MrgX1 ag	MrgX1 allo act	RGS4 inh	RGS4 pot	MrgX1 antagonist	RGS4 activ val	RGS4 act ctr	MrgX1 antag conf	HEK293 Ca flux	HEK293 Ca counter	HEK293 Ca cntr2	others
COCCCn1c(SCC(=O)OC2CCCCC2)nnc1-c1ccco1	i	i	i	i	i	x	x	x	x	x	x
Cc1ccc(OCc2ccc(C(=O)N3CCCC3)o2)cc1C	i	i	i	-7.9*	-5.3*	73*	84*	73%*	i	i	i
COc1ccccc1C(=O)Nc1nc(-c2ccc(S(=O)(=O)N3CCOCC3)cc2)cs1	i	i	i	-9.6*	-8.3*	92*	58*	51%*	i	i	i
CCOC(=O)C1=C(Cc2ccc(F)cc2)C(=O)c2ccccc2C1=O	108*	i	i	-9.1*	i	89*	46*	x	i	i	54*	MrgX1 ag confirm=163%*
CNS(=O)(=O)c1cccc(C(=O)OCc2cc(=O)oc3c(C)c(O)ccc23)c1	i	i	i	-8.2*	-9.4*	85*	70*	54%*	i	i	i
N#CC1(N2CCN(C(=O)c3ccccc3)CC2)CCCCC1	i	i	i	i	i	x	x	x	x	x	x
CN(Cc1ccccc1)c1nc2c(c(=O)n(C)c(=O)n2C)n1CCCc1ccccc1	i	8.9*	i	-8.5*	i	75*	84*	x	i	i	i	MrgX1 allo conf=i
CCCCc1ccc(N/C(N)=N/c2nc(C)cc(C)n2)cc1	87*	i	i	-9.6*	i	38*	84*	x	i	i	113*	MrgX1 ag confirm=511%*
C=CCn1c(SCCCCCC)nc(O)cc1=O	i	i	i	i	i	x	x	x	x	x	x
CCOC(=O)c1ccc(NC(=S)N2CCSC2c2ccc(Cl)cc2)cc1 (stereo not drawn)	i	i	i	-8.8*	-6.3*	94*	91*	58%*	i	49*	i
Oc1ccccc1CNc1cnc2ccccc2c1	i	i	i	i	i	x	x	x	x	x	x
CS(=O)(=O)c1sc(C#N)c2c1C(=O)CC(c1ccccc1)C2 (stereo not drawn)	37*	i	i	-9*	i	53*	0	x	i	i	53*	MrgX1 ag confirm=257%*
COc1ccc(Nc2nnc(-c3ccc(O)cc3)c3ccccc23)cc1	i	i	i	-9.3*	-8.4*	82*	43*	i	i	54*	i
CCOC(=O)[C@@H]1[C@H]2COc3ccc(Br)cc3[C@@H]2N2C(=O)N(c3cccc(F)c3)C(=O)[C@@]12C	i	i	i	i	i	x	x	x	x	x	x
O=C1N/C(=N\S(=O)(=O)c2ccccc2)S/C1=C\c1cc([N+](=O)[O-])ccc1O	i	i	i	i	i	x	x	x	x	x	x
Cc1c(NC(=O)Nc2cc(F)c(F)cc2Cl)c(=O)n(-c2ccccc2)n1C	i	i	i	i	i	x	x	x	x	x	x
CCSc1c([N+](=O)[O-])c(=O)n(-c2ccccc2)c2ccccc12	i	i	i	i	i	x	x	x	x	x	x
Cc1cc(-c2cccs2)c2c(N)c(C(=O)c3ccc4c(c3)OCO4)sc2n1	i	i	i	-7.9*	-8.3*	93*	96*	i	0.65*	i	i
CCCOc1ccc(C2C(=O)N(C3CCCCC3)CC(=O)N2C2CC2)cc1OC (stereo not drawn)	i	i	i	i	i	x	x	x	x	x	x
COc1ccc(S(=O)(=O)N2CCCC(C(=O)N3CCOCC3)C2)cc1OC (stereo not drawn)	i	i	i	i	i	x	x	x	x	x	x
COc1cccc(-c2csc(N3CCN(C(=O)Nc4ccc(Cl)cc4)CC3)n2)c1	i	i	i	-8.4*	-6.1*	87*	56*	75%*	i	i	i
CCOC(=O)c1cnc2c(C)cccc2c1NCc1ccco1	i	7.6*	i	-12*	i	92*	94*	x	i	i	i	MrgX1 allo conf=i
Cc1cccc(C)c1NC(=O)CN(C)C(=O)C1CCN(c2ncnc3sc(C)c(C)c23)CC1	i	i	i	i	i	x	x	x	x	x	x
COc1ccc(-c2nc(NC(=O)c3[nH]c(C)c(C(C)=O)c3C)sc2C)cc1	i	i	i	-11*	-8.5*	92*	92*	53%*	i	i	i
CC1CCCCC1NC(=O)C1CCC(CNS(=O)(=O)c2cccc3cccnc23)CC1 (stereo not drawn)	i	i	i	i	i	x	x	x	x	x	x
COc1ccccc1CN1CC(C(=O)N(C)Cc2[nH]c3ccccc3c2C)CCC1=O (stereo not drawn)	i	i	i	i	i	x	x	x	x	x	x
